Compound activity (PubChem BioAssay)
An excerpt weighted towards active compounds, which were near 3.5% of everything screened.
APP 5'UTR act: activates APP 5'UTR luciferase reporter; 190,000 compounds, 1% hits; AID 1276; SH-SY5Y APP 5'UTR luciferase reporter, luminescence; zero percent = DMSO vehicle wells; activation, % at 2 µM;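 active means activation above a set limit, based on mean plus 3 SD of controls, cut at about 140% in these data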
Pf gamet viab: inhibitors of late stage P. falciparum gametocyte viability; inhibition, % at 10.9 µM; AID 743093; P. falciparum stage V gametocytes, ATP luminescence, 24 h; 150,000 compounds, 0.065% hits;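 active means inhibition above the mean plus 3 SD of compounds within the control limits, set per campaign, cut at about 38% in these data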
STAT1 act: increases IFN-gamma driven STAT1 reporter signal | AID 932 | activation (% of control), % at 5.5 µM | 200,000 compounds, 2.6% hits | NIH 3T3 STAT1-luciferase reporter, luminescence; 100% = IFN-gamma alone, no compound;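 active means activation above the screen-wide mean activation plus 3 SD, cut at about 130% in these data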
FLuc inhib CS: counter-screen for luciferase assay inhibitors: firefly luciferase inhibition; P08659; ATPLite firefly luciferase biochemical luminescence, 10 min; inhibition, % at 10 µM; 200,000 compounds, 1.5% hits; AID 1006;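 active means inhibition above about 50% when tested at 10 µM, limit read from the data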
Target sequence (P08659 whole entry, looked up): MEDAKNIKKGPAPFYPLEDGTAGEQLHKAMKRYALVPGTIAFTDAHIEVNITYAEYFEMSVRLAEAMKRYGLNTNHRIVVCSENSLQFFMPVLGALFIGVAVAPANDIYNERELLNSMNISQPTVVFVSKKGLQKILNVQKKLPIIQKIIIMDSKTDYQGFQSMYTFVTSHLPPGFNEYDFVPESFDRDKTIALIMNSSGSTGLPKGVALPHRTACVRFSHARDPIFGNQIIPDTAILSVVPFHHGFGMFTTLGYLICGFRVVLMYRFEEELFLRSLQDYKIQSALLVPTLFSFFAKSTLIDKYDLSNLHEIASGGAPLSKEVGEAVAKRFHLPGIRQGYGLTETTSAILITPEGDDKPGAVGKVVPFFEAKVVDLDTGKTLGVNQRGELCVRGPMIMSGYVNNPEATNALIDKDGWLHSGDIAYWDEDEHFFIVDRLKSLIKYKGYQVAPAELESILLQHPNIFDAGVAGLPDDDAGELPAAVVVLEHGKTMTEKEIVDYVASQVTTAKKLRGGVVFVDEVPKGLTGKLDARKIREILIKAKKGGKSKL
NF-kB neuron act: compounds increasing NF-kB expression in human neuronal cells; fold change at 12.5 µM; 190,000 compounds, 1.6% hits; NF-kB reporter expression; stronger effect = higher value; AID 1239; in the data active means fold change above about 3.3
FLuc stim CS: affects firefly luciferase, flagging false hits in luciferase stimulation screens; ATPlite luciferase biochemical, luminescence, 10 min; 0 = ATP-free wells, 1 = DMSO control; activation factor at 10 µM; 200,000 tested, under 10 active;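 active means luciferase activation factor, scaled between plate controls, of at least 2 with compound at 10 µM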
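test system = cell-free luciferase reagent | medium = PBS as buffer for the ATP substrate | dosing = test compounds dosed from 2 mM stocks in 100% DMSO | incubation = 10 min at ambient temperature | detection = luminescence measurement of luciferase light output | benchmarks = low control with PBS replacing ATP, high control enzyme plus ATP without compound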
Numbers stand for hits; - = inactive; . = not tested or not shown.

SMILES | APP 5'UTR act | Pf gamet viab | STAT1 act | FLuc inhib CS | NF-kB neuron act | FLuc stim CS
CCOC(=O)c1cnc2c(N=Nc3ccccc3)c(N)nn2c1N | - | . | 138 | 70 | - | -
Cc1cccc(-n2ncc3c(NCc4cccs4)ncnc32)c1 | - | . | 131 | - | - | -
Cc1ccc(C)n1-c1sc2c(c1C#N)CCC(C)C2 (centres undefined) | - | 38 | - | - | - | -
N#CCCn1nc(-c2ccccc2)c2ccccc2c1=O | . | - | . | . | . | .
Cn1c(SCc2ccc(F)cc2)nnc1-c1ccccn1 | - | - | 140 | - | - | -
Cn1c(SCc2ccccc2F)nnc1-c1cnccn1 | - | . | 137 | - | - | -
CN(C)c1ccc(-c2nnc(-c3cccs3)o2)cc1 | 163.3 | - | - | 71.8 | 7.23 | -
CCOc1ccc(/C=C\C(C)=N\O)cc1 | - | - | - | 69.0 | 5.14 | -
O=C(Nc1cccc(-c2cn3c(n2)SCC3)c1)c1ccc2ccccc2n1 | - | - | 135 | - | - | -
Cc1nc2ccc([N+](=O)[O-])cc2nc1C | - | - | - | - | - | -
O=C(Nc1nnc(-c2ccccc2Cl)o1)c1ccco1 | - | - | - | 66 | - | -
COc1cc(/C=N/Nc2nc3ccccc3[nH]c2=O)ccc1O | - | - | - | 50 | - | -
O=[N+]([O-])c1ccc2oc(C3CCCCC3)nc2c1 | - | . | - | - | - | -
COc1ccccc1/C=N/NC(=O)c1csc(C)c1C | - | - | - | 71 | - | -
Clc1ccc2c(c1)-c1[nH]ncc1CS2 | . | - | . | . | . | .
Cc1ccc(C(=O)Nc2ncc(Cc3ccc(F)cc3)s2)o1 | - | - | - | 62.0 | 7.88 | -
O=C(Nc1ccc2c(c1)OCCO2)c1coc2ccccc2c1=O | - | . | - | 97.1 | - | -
c1ccc(CCNc2nc(-c3ccncc3)cs2)cc1 | - | - | - | - | - | -
Cc1ccc(OC(C)C)c(CN(CCO)CCO)c1 | - | - | - | - | - | -
Cc1cc(C)c2nc3nc(C)c(C)cc3c(N)c2c1 | - | - | 143 | - | - | -
Cc1ccc(C(=O)Nc2nccs2)cc1 | - | - | - | 83 | 3.5 | -
Oc1ccccc1-c1cc(-c2cccc(F)c2)n[nH]1 | 202 | - | - | - | 9.9 | -
Cc1ccc(S(=O)(=O)NCCCNS(=O)(=O)c2ccccc2)cc1 | . | - | . | . | . | .
c1ccc(Nc2ncnc3c2oc2ccccc23)cc1 | - | . | 132 | - | - | -
O=C(c1ccccc1)c1c[nH]c(C(=O)NNc2ccccc2)c1 | - | - | - | - | - | -
SMILES | APP 5'UTR act | Pf gamet viab | STAT1 act | FLuc inhib CS | NF-kB neuron act | FLuc stim CS
Cc1ccc(C2C(C(=O)c3cccs3)=C(O)C(=O)N2CCN2CCOCC2)o1 (centres undefined) | - | - | - | - | - | -
CCOC(=O)c1ccc(NC(=S)NNC(C)(C)C)cc1 | . | - | . | . | . | .
Cn1c(SCc2ccccc2)nnc1-c1cccs1 | - | . | - | - | - | -
O=C(Nc1ccccc1)N1CCC(c2nc(-c3ccc(S(=O)(=O)N4CCOCC4)cc3)no2)CC1 | - | . | - | - | - | -
COc1ccccc1N=c1oc2cc(O)ccc2cc1C(=O)NCC1CCCO1 (centres undefined) | - | - | - | - | - | -
CCCCc1ccc(N/C(N)=N/c2nc(C)cc(C)n2)cc1 | . | - | . | . | . | .
Cc1csc(SCc2nnc(-c3ccccc3Br)o2)n1 | 185.3 | . | 133.5 | - | 5.44 | -
Cc1ccc(-c2ccc(/C=N\NC(=O)C3C(=O)NCC3c3ccccc3)o2)cc1Cl (centres undefined) | - | . | - | - | - | -
Cc1ccsc1/C=N/Nc1cccc(C(=O)O)c1 | - | - | - | 58.9 | 13.9 | -
O=C(C1=C[C@H](c2csc3ccccc23)C[C@H](OCc2ccc(CO)cc2)O1)N1CCOCC1 | - | . | - | - | - | -
Clc1ccc(-n2ncc3c(NCc4cccs4)ncnc32)cc1 | - | . | 134 | . | - | .
COc1ccc(C(=O)Nc2nc3ccccc3c(=O)[nH]2)cc1 | 177 | . | - | - | 4 | -
CCN1C[C@@H]2[C@@H]3C(=O)N(Cc4ccccc4)C(=O)[C@@H]3[C@](CC)(C1=O)N2C(=O)c1ccc(Cl)cc1 | . | - | . | . | . | .
Cc1ccc(C(=O)NNC(=S)Nc2cccc3ccccc23)s1 | 150 | . | - | 58 | - | -
Clc1ccc(CSc2cc3c(nn2)-c2ccccc2CC3)cc1 | - | - | - | - | - | -
O=C(O)c1cccc(N/N=C/c2sc(N3CCOCC3)nc2-c2ccccc2)c1 | - | . | - | 59.5 | - | -
Cn1c(SCC(N)=O)nnc1C1CCN(C(=O)NCc2ccccc2)CC1 | - | . | - | - | - | -
CC(C)C[C@H]1COCCS(=O)(=O)N1Cc1ccc(Cl)c(Cl)c1 | . | - | . | . | . | .
CSC(=S)N/N=C(\C)c1ccccc1 | - | - | - | - | 5.94 | -
Nc1nc(-c2ccccn2)nc(N)c1Cc1c(F)cccc1Cl | - | - | - | - | - | -
CCCN1Cc2cccc(C(=O)NC(CC(=O)OCC)c3ccc(OCC)c(OC)c3)c2C1=O (centres undefined) | - | - | - | - | - | -
COc1cccc(NC(=O)Nc2ccc3nsnc3c2)c1 | . | . | 131 | - | - | -
O=C(OCC1CC(c2ccccc2)=NO1)c1ccc(Cl)cc1 (centres undefined) | - | - | - | - | - | -
COc1ccc2c(c1)c(C(=O)CN1CCN(C(=O)c3ccco3)CC1)c(C)n2C | - | . | - | - | - | -
CC1CCc2c(C(=O)Nc3nccs3)csc2C1 (centres undefined) | - | - | - | - | 4.1 | -
SMILES | APP 5'UTR act | Pf gamet viab | STAT1 act | FLuc inhib CS | NF-kB neuron act | FLuc stim CS
Cc1cccc(C(=O)N/N=C/c2ccccn2)c1 | - | . | 136 | 51 | - | -
COc1ccc(N=c2oc3ccccc3cc2C(=O)Nc2ccccn2)cc1OC | - | . | 137.3 | - | - | -
Cc1cccnc1NC(=S)NC(=O)c1cncc(Br)c1 | - | . | - | - | - | -
CC(=O)Nc1ccc2c(c1)CCCC2 | . | - | . | . | . | .
Cc1cccc(-n2ncc3c(NCc4ccco4)ncnc32)c1 | - | - | 130 | - | - | -
Cc1ccc(Nc2nc(-c3cccnc3)cs2)cc1Cl | . | - | . | . | . | .
O=C(Nc1ccc(N2CCCCC2)cc1)c1ccc2ccccc2n1 | - | - | 144 | 54 | - | -
O=C(NC(=S)Nc1ccc(Br)cn1)c1cccs1 | 195 | . | 204 | 72 | 4 | -
O=C(CSc1ncccc1-c1nc2ccccc2[nH]1)NCc1ccco1 | - | . | - | - | - | -
O=C1C2C3C=CC(C3)C2C(=O)N1c1n[nH]c(CCc2ccccc2)n1 (centres undefined) | - | . | - | - | - | -
